This is a sample that favours compounds with a hit; in the whole collection about 4% have one here.
PHOSPHO1 inh: blocks human PHOSPHO1 phosphatase activity; recombinant PHOSPHO1, absorbance phosphatase assay; AID 1565; inhibition, % at 13.3 µM; 290,000 tested, 1.1% active; in the data active = inhibition above about 60%
KCNK3 inh: human KCNK3 channel inhibition, primary screen; AID 602410; B-score at 10 µM; O14649; 340,000 tested, 0.84% active; CHO-KCNK3 thallium flux, FluxOR fluorescence; active compounds read low;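 active = B-score under library mean minus 4 SD, starting fluorescence ratio at most library mean plus 5 SD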;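 also: more negative B-score means stronger inhibition of thallium flux through KCNK3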
Target sequence (O14649 whole entry, looked up): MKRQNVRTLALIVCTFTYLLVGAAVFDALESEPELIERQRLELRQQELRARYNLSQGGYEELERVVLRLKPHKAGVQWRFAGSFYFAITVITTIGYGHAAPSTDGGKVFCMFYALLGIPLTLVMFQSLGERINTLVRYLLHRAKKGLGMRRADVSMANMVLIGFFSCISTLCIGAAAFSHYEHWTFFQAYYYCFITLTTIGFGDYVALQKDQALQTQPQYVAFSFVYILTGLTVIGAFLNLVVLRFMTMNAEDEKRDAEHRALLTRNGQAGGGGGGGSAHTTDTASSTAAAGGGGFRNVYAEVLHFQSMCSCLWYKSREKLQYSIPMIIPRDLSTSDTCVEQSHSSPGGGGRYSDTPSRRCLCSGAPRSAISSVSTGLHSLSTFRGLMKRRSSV
hERG rescue: compounds protecting human hERG from proarrhythmic drug block. activation (rescue from dofetilide block), less the hit threshold, % at 10 µM. CHO-hERG, FluxOR thallium flux, dofetilide IC70 present. 310,000 tested, 0.51% active. Q12809;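 active = activation above the mean of controls blocked by dofetilide plus 5 SD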;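 also: thallium influx through hERG after potassium depolarization seen as dye fluorescence rise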
KCNQ1 pot: human KCNQ1 channel potentiation or activation; P51787; CHO-K1 KCNQ1, thallium flux FluxOR fluorescence; active compounds read high; B-score at 10 µM; 310,000 tested, 0.35% active; AID 2648;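 active = fluorescence ratio B-score, a plate-corrected score, at least three library SD, with initial intensity B-score within 5 SD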
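assay system = KCNQ1-transfected CHO-K1 cells | medium = assay buffer with matched DMSO | probe or stimulus = depolarizing K+/Tl+ stimulus, K2SO4 and Tl2SO4 each 12.5 mM in 5x stock | dosing = single dose | incubation = dye 90 min, compound 20 min, room temperature | detection = kinetic FluxOR fluorescence, 10 s baseline plus 110 s post-stimulus | evaluation = ratio B score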
KCNK9 inh: inhibitors of human KCNK9 two-pore domain potassium channel. Q9NPC2. HEK293 KCNK9, FluxOR thallium flux fluorescence; active compounds read low. B-score at 10 µM. 310,000 tested, 1.2% active. AID 488922;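 active = ratio B-score over 3 SD below the library mean, with starting fluorescence within 5 SD of its mean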;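 also: negative B-score means less thallium flux so channel inhibition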
KCNQ1 block: blocks the human KCNQ1 potassium channel; 310,000 tested, 1.3% active; B-score at 10 µM; CHO-K1 KCNQ1, FluxOR thallium flux fluorescence; active compounds read high;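 active = compounds whose thallium flux B-score, printed positive for inhibition, exceeds three library SD while starting fluorescence stays within three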;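 also: channel opened by potassium depolarization with thallium stimulus after 20 min compound exposure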
KCNK3 confirm: human KCNK3 channel inhibition, confirmation assay | 2,400 tested, 99% active | ratio percent of control, % at 10 µM | CHO-KCNK3 thallium flux, FluxOR fluorescence; 0% buffer, 100% carvedilol maximal block | AID 651638 | shares compounds with KCNK3 inh;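 active = ratio percent of control, averaged over triplicates, above buffer control mean plus 5 SD, cut at about 64% in these data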;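 also: ratio is the fluorescence rise from min to max over baseline after thallium stimulus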
KCNK3 uninduced: activity in cells without induced KCNK3 expression | shares compounds with KCNK3 inh | non-induced KCNK3 parental cells, FluxOR thallium flux; active compounds read low | thallium flux ratio (lower = more inhibition) at 10 µM | 2,400 tested, 40% active | AID 651747;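 active = thallium flux ratio, averaged over three wells, more than 5 SD below the buffer control mean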;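 also: host cells are CHO cells without KCNK3 induction; ratio is peak minus trough fluorescence over baseline then normalized to buffer controls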
* hit, by the source's call; i = inactive; · = not tested or not shown.

SMILES	PHOSPHO1 inh	KCNK3 inh	hERG rescue	KCNQ1 pot	KCNK9 inh	KCNQ1 block	KCNK3 confirm	KCNK3 uninduced
O/N=C1\CC(O)Cc2nonc21 (configuration not stated)	19	i	-6	i	i	i	·	·
CCc1nc(N2CCN(C(=S)NCCCOC)CC2)c2c3c(sc2n1)CCCC3	24	-8.9*	-14	i	i	i	95*	0.15*
Clc1cccc(Cl)c1COn1nnc2ccccc21	-9	i	-8	i	i	i	·	·
COc1cc(C(=O)NC(C)c2cc(C)ccc2C)ccc1OCC(=O)N1CCOCC1 (configuration not stated)	·	i	·	·	·	·	·	·
CC(C)(C)NC(=O)c1ccc(Sc2ccccc2)c([N+](=O)[O-])c1	14	-9*	-9	i	i	i	119*	i
COc1ccc(C2c3ccc(O)cc3Oc3ncn(Cc4ccccc4)c(=N)c32)cc1OC (configuration not stated)	30	-8.9*	-14	i	i	i	75*	i
COc1ccc(OC)c(NC(=O)Nc2ccc(Cl)cc2)c1	11	i	-14	i	i	i	·	·
CC(/C=N/O)Cc1ccc2c(c1)OCO2 (configuration not stated)	·	i	-4	i	i	i	·	·
CN(c1ccc(Cl)cc1)c1cc(=O)n(C)c2ccccc12	10	-8.8*	-5	i	i	i	98*	i
CC[C@]12C(=O)N(C)C[C@H]([C@@H]3C(=O)N(C)C(=O)[C@@H]31)N2C(=O)c1ccc(F)cc1	·	i	·	·	·	·	·	·
CCCNC(=O)N1CCC(C(=O)c2ccc(F)cc2)CC1	12	i	-6	i	i	i	·	·
CCCOc1ccccc1Cn1c(=O)oc2ccccc21	14	-8.8*	-5	i	i	i	101*	i
CCS(=O)(=O)c1ccc2oc(Nc3cc(C)cc(C)c3)nc2c1	40	i	-9	i	i	i	·	·
Cc1cccc(NS(=O)(=O)c2cc(C(=O)NCCC3=CCCCC3)ccc2Cl)c1	-6	-12*	-6	i	i	i	118*	0.15*
Cc1cc(C(=O)CSc2n[nH]c(-c3ccccc3F)n2)c(C)n1Cc1cccs1	52	-10*	-12	i	i	i	92*	i
Cc1ccc(CNC(=O)Cn2c(=O)oc3ccccc32)o1	15	-12*	-4	i	i	i	77*	i
COc1ccc(C(=O)Nc2cc3c(cc2OC)CCCC3)cc1Br	26	-13*	3	i	i	i	105*	0.15*
CCOC(=O)CNC(=S)N(Cc1ccco1)Cc1ccccc1Cl	26	-10*	-7	i	i	i	124*	i
CC(O)CN1C(=O)C(CC(=O)Nc2ccc(Cl)cc2)SC1=Nc1ccccc1 (configuration not stated)	-24	-9.5*	-1	i	i	i	110*	i
O=C(O)CC1=C(O)C(=O)N(c2ccccc2)C1c1ccc(Br)cc1 (configuration not stated)	37	i	-5	i	i	i	·	·
COc1ccc(/C=C/C(=O)c2ccc([N+](=O)[O-])o2)cc1	·	-11*	-12	i	i	i	99*	i
COC(=O)[C@]1(C)N[C@H](c2ccc(-c3cccc(Cl)c3)cc2)[C@@H]2C(=O)N(C)C(=O)[C@@H]21	·	i	·	·	·	·	·	·
COC(=O)CSc1nc(Cc2ccccc2)nc2ccccc12	23	-8.7*	-29	i	i	i	119*	i
COC(=O)CN(Cc1ccccc1)S(=O)(=O)c1ccc(OC)c(OC)c1	9	i	1	i	i	i	·	·
C=CCn1c(SCC(=O)N2CC(=O)Nc3ccccc32)nc2scc(-c3cccs3)c2c1=O	1	-13*	-15	i	-7.4*	i	110*	i
SMILES	PHOSPHO1 inh	KCNK3 inh	hERG rescue	KCNQ1 pot	KCNK9 inh	KCNQ1 block	KCNK3 confirm	KCNK3 uninduced
COc1ccc(-c2csc(/C(C#N)=C\c3ccc(O)c([N+](=O)[O-])c3)n2)cc1OC	10	-10*	-29	i	i	i	116*	0.14*
Cc1cc(C(=O)NNC(=O)c2cccs2)nn1C(C)(C)C	19	i	-7	i	i	i	·	·
CCOC(=O)C1=C(C)N=c2s/c(=C\c3ccc(C(=O)O)cc3)c(=O)n2C1c1ccc(OC)cc1OC (configuration not stated)	·	i	-6	i	i	i	·	·
Oc1ccc2ccc3[nH]cnc3c2c1	42	i	-2	i	i	i	·	·
CN(C)c1ccc(C=c2c3ccccc3n3c2c2c([n+]3C)CCCC2)cc1	·	-13*	·	·	·	·	171*	0.071*
CCCCc1n[nH]c(=S)n1Cc1ccccc1	-35	i	-11	i	i	i	·	·
COc1ccc(NC2c3ccccc3C(=O)N2c2ccccn2)cc1Cl (configuration not stated)	20	-11*	-8	i	-7.5*	i	112*	i
CN(CCOc1ccc(Cl)cc1)C(=O)c1cc(-c2ccco2)nc2ccccc12	·	-10*	-32	i	i	i	117*	0.13*
c1ccc(CNc2ncnc3scc(-c4cccs4)c23)nc1	-28	-11*	-33	i	i	i	118*	i
CCOC(=O)c1cccc(NC(=O)CSc2nnc(-c3cccnc3)n2C)c1	-7	i	-8	i	i	i	·	·
O=C(NCc1ccccc1)C1CCN(c2nc(-c3ccccc3)nc3c2CCC3)CC1	56	-8.9*	-10	i	i	i	121*	0.15*
O=S(=O)(NC1CCN(S(=O)(=O)c2ccc3c(c2)OCCO3)C1)c1c(F)cccc1F (configuration not stated)	·	i	·	·	·	·	·	·
CC(C)(C)n1nnnc1CN(Cc1cccnc1)Cc1ccccc1Cl	10	i	-13	i	i	i	·	·

Screens: PubChem BioAssay, several laboratories
